Assays:
Rattus norvegicus [1] = assay: AUC in Sprague-Dawley rat at 0.5 mg/kg, iv; format: ADME, organism-based, Plasma; design: dose 0.5 mg/kg, route intravenous; settings: in vivo
Summary of the method: (§1)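 Male Sprague-Dawley rats dosed 0.5 mg/kg iv.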

[2] = Tmax in mouse at 5 mg/kg, po; format: ADME, organism-based; design: dose 5 mg/kg, route oral; settings: in vivo
[3] = Mean residence time in mouse at 5 mg/kg, po; format: ADME, organism-based; design: dose 5 mg/kg, route oral; settings: in vivo
[4] = Volume of distribution at steady state in Sprague-Dawley rat at 0.5 mg/kg, iv; format: ADME, organism-based; design: dose 0.5 mg/kg, route intravenous; settings: in vivo, read-out: Vdss; summary of the method: as §1
Rattus norvegicus [5] = assay: Clearance in Sprague-Dawley rat at 0.5 mg/kg, iv; format: ADME, organism-based; design: dose 0.5 mg/kg, route intravenous; settings: in vivo; summary of the method: as §1
[6] = Mean residence time in Sprague-Dawley rat at 0.5 mg/kg, iv; format: ADME, organism-based; design: dose 0.5 mg/kg, route intravenous; settings: in vivo; summary of the method: as §1
[7] = molecular target: T1, Free fatty acid receptor 2 (Homo sapiens) (UniProt O15552); assay: Agonist activity at human FFA2 receptor expressed in CHO cells assessed as inhibition of forskolin-induced cAMP production relative to acetate; format: functional, cell-based
T1 sequence (whole entry): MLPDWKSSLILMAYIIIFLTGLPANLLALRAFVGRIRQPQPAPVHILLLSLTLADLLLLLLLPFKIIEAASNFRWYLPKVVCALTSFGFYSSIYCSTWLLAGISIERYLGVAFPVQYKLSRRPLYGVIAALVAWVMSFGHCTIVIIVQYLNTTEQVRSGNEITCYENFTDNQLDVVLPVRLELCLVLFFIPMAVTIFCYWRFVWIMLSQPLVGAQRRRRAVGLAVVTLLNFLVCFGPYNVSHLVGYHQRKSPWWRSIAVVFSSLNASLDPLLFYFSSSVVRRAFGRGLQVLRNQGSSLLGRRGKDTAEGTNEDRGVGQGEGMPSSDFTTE
Summary of the method: (§2)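 Suspended cells, 10,000 per well, in Hank's balanced salt solution with 25 mM HEPES and 0.01% (w/v) BSA. Stimulated with forskolin (5 μM final) plus serially diluted test ligands, room temperature for 30 min. Antibody and lysis reagents then added, followed by overnight dark incubation with detection solution. Luminescence read (RLU). Efficacy expressed relative to acetate. Means of four experiments.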

[8] = AUC in mouse at 5 mg/kg, po; format: ADME, organism-based; design: dose 5 mg/kg, route oral; settings: plasma
[9] = molecular target: T2, Free fatty acid receptor 2 (Homo sapiens, UniProt O15552); assay: Agonist activity at human FFA2 receptor expressed in CHO cells assessed as inhibition of forskolin-induced cAMP production; format: functional, cell-based; summary of the method: as §2
T2 sequence (O15552 whole entry): T1 sequence (whole entry)

[10] = Cmax in mouse at 5 mg/kg, po; format: ADME, organism-based; design: dose 5 mg/kg, route oral; settings: in vivo
3T3-L1 = assay: Inhibition of lipolysis in mouse 3T3L1 cells; format: functional, cell-based
Summary of the method: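 Lipolysis measured in 3T3L1 adipocytes across a concentration range of test compound. Sensitivity to pertussis toxin treatment also examined. Means of three experiments.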

[11] = molecular target: T3, Free fatty acid receptor 2 (Mus musculus) (UniProt Q8VCK6); assay: Agonist activity at mouse FFA2 receptor expressed in CHO cells assessed as inhibition of forskolin-induced cAMP production; format: functional, cell-based; summary of the method: as §2
T3 sequence (whole entry): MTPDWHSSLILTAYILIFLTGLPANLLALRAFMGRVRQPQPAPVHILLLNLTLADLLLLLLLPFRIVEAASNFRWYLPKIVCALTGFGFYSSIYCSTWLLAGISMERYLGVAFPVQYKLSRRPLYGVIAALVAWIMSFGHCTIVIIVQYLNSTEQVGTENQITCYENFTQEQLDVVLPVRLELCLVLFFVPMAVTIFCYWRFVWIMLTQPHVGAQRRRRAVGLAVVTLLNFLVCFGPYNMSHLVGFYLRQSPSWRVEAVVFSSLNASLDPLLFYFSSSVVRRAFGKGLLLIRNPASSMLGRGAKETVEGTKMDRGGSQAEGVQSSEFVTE

[12] = Metabolic stability in rat liver microsomes assessed as compound remaining after 30 mins; format: ADME, Microsome; settings: read-out: Stability
Summary of the method: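 Incubated with rat liver microsomes; percent parent remaining at 30 min.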

| SMILES | Efficacy [7] | IC50 [9] | further results |
| --- | --- | --- | --- |
| CC(C)(C)[C@H](C(=O)Nc1ncc(Cl)s1)c1ccc(Cl)cc1 | 97% | 1 µM | AUC (Rattus norvegicus [1]): 1.03 µg·h/mL; Tmax [2]: 2 h; MRT [3]: 7.6 h; Vd [4]: 4.4 L/kg; CL (Rattus norvegicus [5]): 8 mL/min/kg; MRT [6]: 9 h; AUC [8]: 4550 µg·h/mL; Cmax [10]: 569 ng/mL |
| O=C(Nc1ncc(F)s1)[C@H](c1ccc(Cl)cc1)C1CC1 | 103% | 1.2 µM |  |
| CC(C)C[C@H](C(=O)Nc1nccs1)c1ccc(Cl)cc1 | 68% | 0.6 µM |  |
| CC(C)[C@H](NS(=O)(=O)c1nccs1)c1ccc(Cl)cc1 | < 30% | > 100 µM |  |
| CC[C@H](C(=O)Nc1nccs1)c1ccc(Cl)cc1 | 105% | 5 µM |  |
| O=C(Nc1ncc(F)s1)C1(c2ccc(Cl)cc2)CC1 | < 30% | > 100 µM |  |
| CC(C)C(C(=O)Nc1nnn[nH]1)c1ccc(Cl)cc1 (racemic) | < 30% | > 100 µM |  |
| Cc1cnc(NC(=O)[C@H](c2ccc(Cl)cc2)C(C)C)s1 | 99% | 0.8 µM | inhibition (3T3-L1): Dose-dependent effect; Activity [11]: 1.4 µM |
| O=C(Nc1ncc(F)s1)[C@H](c1ccccn1)C1CC1 | 75% | 45 µM |  |
| CC(C)[C@H](C(=O)Nc1ccccn1)c1ccc(Cl)cc1 | 92% | 1.4 µM |  |
| O=C(Nc1ncc(F)s1)C1(c2ccc(Cl)cc2)CCCC1 | 88% | 5 µM |  |
| C[C@H](C(=O)Nc1nccs1)c1ccc(Cl)cc1 | 83% | 46 µM |  |
| CC(C)[C@H](C(=O)Nc1ccc(F)cn1)c1ccc(Cl)cc1 | 93% | 1.3 µM |  |
| CC(C)(C)[C@H](C(=O)Nc1ncc(Br)s1)c1ccc(Cl)cc1 | 95% | 0.7 µM |  |
| COCC[C@H](C(=O)Nc1nccs1)c1ccc(Cl)cc1 | 53% | 170 µM |  |
| CC(C)(C)[C@H](C(=O)Nc1ncc(F)s1)c1ccc(Cl)cc1 | 92% | 0.7 µM |  |
| CC(C)C(C(N)=O)c1ccc(Cl)cc1 (racemic) | < 30% | > 100 µM |  |
| CC(C)(C)[C@H](C(=O)Nc1ncc(C(O)(C(F)(F)F)C(F)(F)F)s1)c1ccc(Cl)cc1 | 113% | 1.2 µM |  |
| O=C(Nc1ncc(F)s1)[C@H](c1ccnc(Cl)c1)C1CC1 | 120% | 16 µM |  |
| CC(C)[C@H](C(=O)Nc1nccs1)c1ccc(Cl)cc1 | 100% | 0.7 µM | AUC (Rattus norvegicus [1]): 0.079 µg·h/mL; remaining at 0.5 h [12]: 2%; Tmax [2]: 1 h; inhibition (3T3-L1): Dose-dependent effect; MRT [3]: 1.8 h; Vd [4]: 7 L/kg; CL (Rattus norvegicus [5]): 107 mL/min/kg; MRT [6]: 1.1 h; AUC [8]: 10 µg·h/mL; Cmax [10]: 5 ng/mL; Activity [11]: 1 µM |
| CN1CCN(c2cnc(NC(=O)[C@H](c3ccc(Cl)cc3)C(C)(C)C)s2)CC1 | 113% | 3.8 µM |  |
| O=C(Nc1ncc(F)s1)[C@H](c1ccc(C(F)(F)F)cc1)C1CC1 | 108% | 1.1 µM |  |
| CC(C)[C@H](C(=O)Nc1cnns1)c1ccc(Cl)cc1 | 48% | 57 µM |  |
| CC(C)C(c1ccc(Cl)cc1)S(=O)(=O)Nc1nccs1 (racemic) | < 30% | > 100 µM |  |

| SMILES | Efficacy [7] | IC50 [9] | further results |
| --- | --- | --- | --- |
| CC(C)(C)[C@H](C(=O)Nc1ncc(C(F)(F)F)s1)c1ccc(Cl)cc1 | 95% | 1.5 µM |  |
| CC(C)[C@H](C(=O)Nc1cccc(F)n1)c1ccc(Cl)cc1 | 84% | 1.1 µM |  |
| CSc1cnc(NC(=O)[C@H](c2ccc(Cl)cc2)C(C)(C)C)s1 | 109% | 0.5 µM |  |
| CC(C)C(C(=O)Nc1cnccn1)c1ccc(Cl)cc1 (racemic) | 115% | 5.7 µM |  |
| CC(C)[C@H](C(=O)N(C)c1nccs1)c1ccc(Cl)cc1 | 37% | 84 µM |  |
| CC(C)(C)[C@H](C(=O)Nc1ncc(-c2ccccc2)s1)c1ccc(Cl)cc1 | 111% | 0.7 µM | AUC (Rattus norvegicus [1]): 1.67 µg·h/mL; Tmax [2]: 2 h; MRT [3]: 9.2 h; Vd [4]: 2.7 L/kg; CL (Rattus norvegicus [5]): 5.33 mL/min/kg; MRT [6]: 9.1 h; AUC [8]: 18600 µg·h/mL; Cmax [10]: 1870 ng/mL |
| CC(C)[C@H](C(=O)NCc1ccccc1)c1ccc(Cl)cc1 | < 30% | > 100 µM |  |
| CC(C)[C@H](C(=O)Nc1ccccc1)c1ccc(Cl)cc1 | < 30% | > 100 µM |  |
| CC(C)[C@H](C(=O)Nc1nnc(C(F)(F)F)s1)c1ccc(Cl)cc1 | 115% | 1.9 µM |  |
| CC(C)[C@H](C(=O)Nc1ccon1)c1ccc(Cl)cc1 (racemic) | 90% | 36 µM |  |
| CC(C)(C)[C@H](C(=O)Nc1ncc(Cc2ccc(Cl)cc2)s1)c1ccc(Cl)cc1 | 100% | 25 µM |  |
| O=C(Nc1ncc(F)s1)C1(c2ccc(Cl)cc2)CCCCC1 | 81% | 8.5 µM |  |
| CC(C)[C@H](C(=O)Nc1ncc(Cl)s1)c1ccc(Cl)cc1 | 100% | 0.7 µM | AUC (Rattus norvegicus [1]): 0.249 µg·h/mL; Vd [4]: 8.3 L/kg; CL (Rattus norvegicus [5]): 33 mL/min/kg; MRT [6]: 4.2 h |
| CC(C)[C@H](C(=O)Nc1nc(C(F)(F)F)cs1)c1ccc(Cl)cc1 | 123% | 17 µM |  |
| CC(C)C(C(=O)Nc1ncccn1)c1ccc(Cl)cc1 (racemic) | 50% | 53 µM |  |
| CC(C)C(C(=O)Nc1nc2ccccc2s1)c1ccc(Cl)cc1 (racemic) | 91% | 3 µM |  |
| CC(C)(C(=O)Nc1ncc(F)s1)c1ccc(Cl)cc1 | 57% | 50 µM |  |
| O=C(Cc1ccc(Cl)cc1)Nc1nccs1 | < 30% | > 100 µM |  |
| CC(C)[C@H](C(=O)Nc1ncco1)c1ccc(Cl)cc1 | 92% | 25 µM |  |
| CC(C)[C@H](C(=O)NC(C)(C)C)c1ccc(Cl)cc1 | < 30% | > 100 µM |  |
| CC(C)(C)[C@H](C(=O)Nc1ncc(N2CCS(=O)(=O)CC2)s1)c1ccc(Cl)cc1 | 118% | 2.4 µM |  |
| CC(C)[C@H](C(=O)Nc1ncc(C(=O)O)s1)c1ccc(Cl)cc1 | 42% | 79 µM |  |
| CC(C)C(C(=O)Nc1nc2ccccc2[nH]1)c1ccc(Cl)cc1 (racemic) | 84% | 5.2 µM |  |
| CC(C)C(C(=O)Nc1cccnc1)c1ccc(Cl)cc1 (racemic) | 73% | 49 µM |  |
